# STAT3 act-1 = STAT3 signaling activation | U3A cells, IL-6 STAT3-luciferase reporter, luminescence; 100% = signal with IL-6 EC80 alone | activation (% of control), % at 5.6 µM | actives 0.91% (n = 190,000);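 active = activation above the screen-wide mean of compound activation plus 3 SD, cut at about 130% in these data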
#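 Material: STAT3-luciferase reporter U3A cells; Probe or stimulus: IL-6 (33 ng/mL); Incubation: compound pre-incubation 1 h before IL-6, then 6 h stimulation at 37 °C; Technique: luminescence from STAT3-driven luciferase reporter; Evaluation: % activation versus median of IL-6-stimulated wells; Controls: IL-6-only high control.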
# STAT3 inh = reduces IL-6 driven STAT3 reporter signal | inhibition, % at 5.5 µM | actives 0.89% (n = 190,000) | U3A cells, IL-6 STAT3-luciferase reporter, luminescence; host cell line lacks STAT1 | AID 862;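 active = inhibition above the mean inhibition across all screened compounds plus 3 SD, cut at about 44% in these data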
# Platelet DG rel = modulates dense granule release in human platelets; human platelet-rich plasma, SFLLRN dense granule ATP release, luminescence; inhibition, %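 (compounds screened at 7.5 µM in platelet-rich plasma)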; actives 0.22% (n = 300,000); AID 1663;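 active = mean replicate score, as percent of positive control, at or above 50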
# PERK inhibitor = human PERK inhibition, primary cell-based screen | inhibition, % at 5.6 µM | actives 0.17% (n = 220,000) | CHO PERK-DD fusion, SEAP luminescence translation reporter;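 active = inhibition above the mean inhibition of all tested compounds plus 3 SD, set separately per screening campaign, cut at about 2.9% in these data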;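 also: PERK kinase domain activated by AP20187 dimerizer at 100 nM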
# Target sequence (Q9NZJ5 whole entry, looked up, the tested form may be a part): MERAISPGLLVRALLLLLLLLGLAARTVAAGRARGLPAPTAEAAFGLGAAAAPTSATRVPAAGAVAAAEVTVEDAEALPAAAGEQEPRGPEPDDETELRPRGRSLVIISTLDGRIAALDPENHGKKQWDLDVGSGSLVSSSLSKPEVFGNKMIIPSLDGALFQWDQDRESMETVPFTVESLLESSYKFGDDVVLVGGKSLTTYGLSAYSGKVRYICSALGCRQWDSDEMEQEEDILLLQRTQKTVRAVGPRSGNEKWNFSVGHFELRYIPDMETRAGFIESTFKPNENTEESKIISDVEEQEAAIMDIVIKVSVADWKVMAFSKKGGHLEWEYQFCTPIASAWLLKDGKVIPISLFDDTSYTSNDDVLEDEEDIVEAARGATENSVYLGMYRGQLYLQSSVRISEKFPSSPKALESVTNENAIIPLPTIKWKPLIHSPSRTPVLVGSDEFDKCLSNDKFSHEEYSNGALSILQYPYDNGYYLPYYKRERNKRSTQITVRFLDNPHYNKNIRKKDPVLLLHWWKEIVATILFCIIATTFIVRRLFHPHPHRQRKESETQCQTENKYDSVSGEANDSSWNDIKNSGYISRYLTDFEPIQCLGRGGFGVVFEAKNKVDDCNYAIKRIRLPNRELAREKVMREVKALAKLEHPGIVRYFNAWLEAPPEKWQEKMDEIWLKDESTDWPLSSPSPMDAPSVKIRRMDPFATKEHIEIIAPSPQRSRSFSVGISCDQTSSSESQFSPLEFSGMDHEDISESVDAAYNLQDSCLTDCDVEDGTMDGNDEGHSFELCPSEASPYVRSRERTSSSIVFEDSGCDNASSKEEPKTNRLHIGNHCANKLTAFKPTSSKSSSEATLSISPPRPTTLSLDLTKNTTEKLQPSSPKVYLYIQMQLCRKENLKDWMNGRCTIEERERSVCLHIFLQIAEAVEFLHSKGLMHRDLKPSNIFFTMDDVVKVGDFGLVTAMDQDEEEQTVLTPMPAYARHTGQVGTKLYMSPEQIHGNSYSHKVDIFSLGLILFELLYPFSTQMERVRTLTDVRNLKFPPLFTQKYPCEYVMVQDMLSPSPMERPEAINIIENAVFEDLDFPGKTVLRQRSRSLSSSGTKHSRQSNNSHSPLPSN
# STAT1 inh = inhibitors of IFN-gamma induced STAT1 signaling. NIH 3T3 STAT1-luciferase reporter, luminescence. inhibition, % at 5.5 µM. actives 0.35% (n = 200,000). AID 920;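 active = inhibition above a set limit, the mean inhibition across all tested compounds plus 3 SD, cut at about 34% in these data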
# STAT3 act-2 = confirmation of STAT3 signaling activators; shares compounds with STAT3 act-1; U3A STAT3-luciferase reporter, IL-6 potentiation, luminescence; U3A cells lack STAT1; 100 means same as IL-6 alone; potentiation (% of control), % at 5.7 µM; actives 64% (n = 1,200); AID 1267;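 active = percent activation of the STAT3 luciferase reporter above a set limit taken from the earlier primary screen, cut at about 130% in these data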
# NFkB act STAT3ct = NF-kappaB activation in STAT3 activator counter-screen. human cells, NF-kappaB reporter activation. actives 11% (n = 1,200). AID 1309. activation (% of control), % at 5.7 µM. shares compounds with STAT3 act-1; in the data active = activation above about 120%;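 also: reporter induced by TNF-alpha stimulation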
# STAT1 act = STAT1 activation in STAT3 activator counter-screen | shares compounds with STAT3 act-1 | NIH 3T3 STAT1-luciferase reporter, IFN-gamma, luminescence | activation (% of control), % at 5.7 µM | actives 13% (n = 1,200);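 active = activation above the solvent-only control well mean plus 3 SD, set per screening run, cut at about 120% in these data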
# A number is an active result; . = inactive; / = no result shown. Only some compounds are listed: those with a hit (about 1.4% of all), similar ones and a draw of the others.
SMILES,STAT3 act-1,STAT3 inh,Platelet DG rel,PERK inhibitor,STAT1 inh,STAT3 act-2,NFkB act STAT3ct,STAT1 act
COC(=O)CNC(=S)NC(=O)c1ccc(C(C)(C)C)cc1,.,.,.,.,.,/,/,/
CCOc1cc(C2C3=C(CC(C)(C)CC3=O)N(C)C3=C2C(=O)CC(C)(C)C3)ccc1O,/,/,.,/,/,/,/,/
COCCNC(=O)CCN1N=C(c2ccccc2)CCC1=O,/,/,.,/,/,/,/,/
O=C(Nc1ccccc1O)c1ccc(Cl)cc1,151.8,.,.,.,.,141.0,.,.
Cc1cccc(NC(=O)C(=O)NCCCc2ccccc2)c1,.,.,.,.,.,/,/,/
Cc1nn(CCC(=O)NNC(=S)Nc2ccc([N+](=O)[O-])cc2)c(C)c1[N+](=O)[O-],140.3,.,.,.,.,135.6,.,.
N#Cc1sc2nc(-c3ccccc3)cc(C(F)(F)F)c2c1N,147.9,.,.,.,.,155.3,.,.
Cc1nn(CCCC(=O)NCc2ccc(F)cc2)c(=O)c2nccn12,/,/,.,/,/,/,/,/
Cc1ccccc1N=Nc1c(C)[nH]n(-c2ccccc2)c1=O,.,.,/,.,.,/,/,/
Cc1cc(C)n(-c2nc(-c3ccccc3)cs2)n1,136.7,.,.,.,.,.,121.4,121.5
COCc1cc(C)nc2sc(C(=O)Nc3nccs3)c(N)c12,.,.,.,.,.,/,/,/
O=C(O)c1cc(-c2c[nH]c3ccccc23)nc2ccc3ccccc3c12,141.9,.,.,.,.,163.4,.,.
Cc1cc(/C=N/n2cnnc2)c(O)c([N+](=O)[O-])c1,138.5,.,.,.,.,149.3,.,.
CCn1cc(CN2CCc3c([nH]c4ccccc34)C2c2ccc(F)c(OC)c2)c(C)n1 (stereo not drawn),.,.,.,.,.,/,/,/
COc1ccc2oc(C)c(C(=O)c3ccc(C)cc3)c2c1,/,/,.,/,/,/,/,/
CC(C)C(C)N(Cc1cccc(C(=O)O)c1)C(=O)c1ccc2ccccc2n1 (stereo not drawn),/,/,.,/,/,/,/,/
O=C(C1CC1)N1CCC(c2nc(-c3ccc(S(=O)(=O)N4CCCC4)cc3)no2)CC1,.,.,.,.,.,/,/,/
COc1ccc(/C=N/Nc2nc3ccccc3o2)cc1O,.,.,.,.,.,/,/,/
Cc1ccc(-c2nc(N)n(C(=O)c3cccs3)n2)cc1,147.9,.,.,.,.,.,.,.
Cc1[nH]n(-c2ccccc2)c(=O)c1N=Nc1ccccc1O,167.6,.,.,.,.,171.0,.,123.4
O=C1OC(c2cccc([N+](=O)[O-])c2)C2(CCCC2)C(=O)C12CCCCC2 (stereo not drawn),.,.,.,.,.,/,/,/
CCOc1ccccc1C(=O)Nn1c(C2CCC2)nc2ccccc2c1=O,162.0,.,.,.,.,158.3,.,.
C/C(=N\Nc1ccc(Cl)cc1)c1ccccn1,139.3,.,.,.,.,140.5,122.5,147.5
COc1ccc(S(=O)(=O)N2CCC(CN3C(=O)c4cccc5cccc(c45)C3=O)CC2)cc1,151.8,.,.,.,.,134.7,.,122.5
CCc1cc(C(=O)OC)c(NC(=O)CN2CCN(C(=O)C3CCCO3)CC2)s1 (stereo not drawn),/,/,.,/,/,/,/,/
SMILES,STAT3 act-1,STAT3 inh,Platelet DG rel,PERK inhibitor,STAT1 inh,STAT3 act-2,NFkB act STAT3ct,STAT1 act
CCN(C(=S)Nc1cccnc1)c1cccc2ccccc12,136.5,.,.,.,.,.,.,.
O=C1NC(=O)C(Nc2cccc3ccccc23)S1 (stereo not drawn),141.5,.,.,.,.,.,.,.
COc1ccc(CNC(=O)Cn2cc(C(F)(F)F)ccc2=O)cc1,.,.,.,.,.,/,/,/
Cc1ccc(C(=O)Nc2cc(Cl)ccc2OC(=O)c2ccc(C)cc2)cc1,140.5,.,.,.,.,.,.,.
Cc1ccc(CNC(=O)CCC2CCCN(C(=O)CCC(F)(F)F)C2)o1 (stereo not drawn),.,.,.,.,.,/,/,/
CC1(C)CC(=O)C2=C(C1)N(c1ccccc1C#N)C(N)=C(C#N)C2c1cccs1 (stereo not drawn),140.2,.,.,.,.,149.3,.,.
COc1ccc2c(c1)c(C(=O)CN1CCC(C(N)=O)CC1)c(C)n2C,.,.,.,.,.,/,/,/
Cc1ccc(/C=C2/C(=O)N=C(N)N2C)s1,.,.,.,.,.,/,/,/
Cc1cc(C)n(-c2nnc3n2N=C(c2c[nH]c4ccccc24)CS3)n1,157.6,.,.,.,.,154.0,.,.
O=C(Nc1ccccc1OC(=O)c1ccc(Cl)cc1)c1ccc(Cl)cc1,136.2,.,.,.,.,140.6,.,.
O=C(Nc1ccccc1N1CCN(C(=O)c2ccc(Cl)cc2)CC1)c1cc2ccccc2o1,146.6,.,.,.,.,.,.,.
CCOC(=O)Cc1nnc(NC(=O)C(CC)Sc2nnc3c4ccccc4n(C)c3n2)s1 (stereo not drawn),136.8,.,.,.,.,158.3,.,.
Cc1ccc(C)n1-c1nccc(-c2cccs2)n1,139.6,.,.,.,.,.,.,.
CCc1c(C)sc(NC(=O)c2ccco2)c1C(=O)N1CCOCC1,137.6,.,.,.,.,.,.,.
CCOc1ccc2[nH]c3c(N4CCN(C(=O)c5ccco5)CC4)ncnc3c2c1,/,/,.,.,/,/,/,/
CC1(C)CC(=O)C2=C(C1)N(c1cccnc1)C(N)=C(C#N)C2c1cccs1 (stereo not drawn),.,.,.,.,.,/,/,/
CN(C)c1ccc2c(c1)OC(N)=C(C#N)C2c1cccc(F)c1 (stereo not drawn),145.8,.,.,.,.,.,153.1,.
Cc1[nH]n(-c2ccccc2)c(=O)c1N=Nc1ccccc1C(=O)O,/,/,.,/,/,/,/,/
Cc1cc(C)c2oc(-c3ccc(Cl)c(NC(=O)c4ccc(C#N)cc4F)c3)nc2c1,173.2,.,.,.,.,165.2,.,.
COc1ccc(C2(c3ccc(OC)cc3)NC(=O)N(CC(=O)NC3CCCC3)C2=O)cc1,/,/,.,/,/,/,/,/
O=c1oc2ccccc2c(Nc2cc3ccccc3cc2O)c1[N+](=O)[O-],140.7,.,.,.,.,170.7,.,.
COc1ccccc1NC(=O)C1=C(C)NC(=O)NC1c1ccccc1[N+](=O)[O-] (stereo not drawn),143.6,.,.,.,.,138.1,.,.
COc1ccccc1C(C)NC(=O)Cc1ccc(S(=O)(=O)N2CCOCC2)s1 (stereo not drawn),/,/,.,/,/,/,/,/
Cc1ccccc1NC(=O)N1CCNC(=O)C1CC(=O)Nc1cc(Cl)ccc1Cl (stereo not drawn),/,/,.,/,/,/,/,/
COc1ccc(-c2cc(C(F)(F)F)nc(S(C)(=O)=O)n2)cc1,.,.,.,.,.,/,/,/
Fc1cccc2sc(Nc3nc4c(F)cccc4s3)nc12,155.6,.,.,.,.,181.7,122.2,.

# From PubChem
